Data set [1] in a line: Plasma level of compound was measured after 90 min post dose in mouse. It is filed as ADME, organism-based. Particulars: read-out: Plasma level. In a few lines: (§1)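 Female Balb/c mice (~20 g) received compound or vehicle orally in cremophor about 30 min before an i.v. challenge of E. coli 0111:B4 LPS (1.0 μg/mouse) plus D-gal (50 mg/kg) in pyrogen-free saline. One hour after challenge, the mice were bled by cardiac puncture. Serum TNF-α was measured by ELISA in duplicate, and compound levels by HPLC.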

Data set [2] concerns Mus musculus. As to the kind of experiment: In vivo inhibition of LPS-stimulated TNF-alpha in mouse at 100 mg/kg peroral dose; NS = Not significant. Also on record: dose 100 mg/kg. It is filed as functional, organism-based. In a few lines: as §1
The nature of data set [3]: Plasma level of compound was measured after 90 min post dose in mouse. The following applies: read-out: Plasma level. It is filed as ADME, organism-based. The essentials: as §1
Data set [4] deals with Mus musculus. The experiment in a line: In vivo inhibition of LPS-stimulated TNF-alpha in mouse at 100 mg/kg peroral dose. Particulars: route oral. It is filed as functional. In a few lines: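 Female Balb/c mice (~20 g) dosed orally in cremophor ~30 min before iv LPS (E. coli 0111:B4, 1.0 μg/mouse) plus D-gal (50 mg/kg) in pyrogen-free saline. Blood taken by cardiac puncture 1 h after challenge; serum TNF-α by ELISA in duplicate; serum compound levels by HPLC.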

A further data set concerns the target MAP kinase p38 (Homo sapiens, UniProt O15264+Q15759+Q16539+P53778). The experiment in a line: Binding affinity against human Mitogen-activated protein kinase p38. The class given is protein assay. In a few lines:
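Inhibitor at two concentrations (typically 1 and 0.1 μM, verified by HPLC); 60 min room temperature; excitation 332 nm, emission 420 nm. Duplicates; all points fit to equilibrium binding equation for Kd.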

Data set [5] is described as follows: Half-life was measured after intravenous dosing at 1 mg/kg in male cynomolgus monkey (70% PEG400). It is filed as ADME, organism-based, Macaca fascicularis. Also on record: dose 1 mg/kg, route intravenous. The following applies: in vivo.
Data set [6] in a line: Vss was measured after intravenous dosing at 1 mg/kg in female BALB/c mice(70% PEG400). Set-up: dose 1 mg/kg, route intravenous. Particulars: mouse, in vivo, read-out: Vss. The class given is ADME, organism-based.
Data set [7] can be described thus: Vss was measured after intravenous dosing at 1 mg/kg in male cynomolgus monkey (70% PEG400). The class given is ADME, organism-based, Macaca fascicularis. Also on record: dose 1 mg/kg, route intravenous. Particulars: in vivo, read-out: Vss.
Data set [8] concerns the target cAMP-dependent protein kinase (PKA) (Homo sapiens, UniProt P22694+P17612+P22612). As to the kind of experiment: Selectivity against Protein kinase A (PKA). It is filed as protein assay.
Data set [9] in a line: Maximum plasma conc. was measured after oral dosing at 10 mg/kg in female BALB/c mice(100% PEG400). The class given is ADME, organism-based. Also on record: dose 10 mg/kg, route oral. The following applies: mouse.
The nature of data set [10]: Plasma clearance (CL) was measured after intravenous dosing at 1 mg/kg in female BALB/c mice(70% PEG400). The class given is ADME, organism-based. Set-up: dose 1 mg/kg, route intravenous. The following applies: mouse.
A short description of data set [11]: Maximum conc. (Cmax) was measured after oral dosing at 10 mg/kg in male cynomolgus monkey (100% PEG400). It is filed as ADME, organism-based, Macaca fascicularis. Set-up: dose 10 mg/kg, route oral. The following applies: in vivo.
Data set [12] is described as follows: Selectivity against Protein kinase C alpha, Protein kinase C beta, Protein kinase C gamma.
Data set [13] addresses Receptor tyrosine-protein kinase erbB-2 (Homo sapiens, UniProt P04626). As to the kind of experiment: Selectivity against HER2 kinase.
Data set [14] in a line: Maximum time (Tmax) was measured after oral dosing at 10 mg/kg in female BALB/c mice(100% PEG400). Also on record: dose 10 mg/kg, route oral. It is filed as ADME, organism-based. Particulars: mouse, in vivo.
Data set [15] can be described thus: Half life was measured after intravenous dosing at 1 mg/kg in female BALB/c mice(70% PEG400). The class given is ADME, organism-based. Set-up: dose 1 mg/kg, route intravenous. Particulars: mouse, in vivo.
A short description of data set [16]: Plasma clearance was measured after intravenous dosing at 1 mg/kg in male cynomolgus monkey (70% PEG400). The class given is ADME, organism-based, Macaca fascicularis. Set-up: dose 1 mg/kg, route intravenous.
A short description of data set [17]: Bioavailability was measured after oral dosing at 10 mg/kg in female BALB/c mice(100% PEG400). The class given is ADME, organism-based. The following applies: mouse, in vivo, read-out: Bioavailabiility.
A short description of data set [18]: Maximum time (Tmax) was measured after oral dosing at 10 mg/kg in male cynomolgus monkey (100% PEG400). Set-up: dose 10 mg/kg, route oral. Particulars: in vivo. The class given is ADME, organism-based, Macaca fascicularis.
Data set [19] is described as follows: Bioavailability was measured after oral dosing at 10 mg/kg in male cynomolgus monkey (100% PEG400). The following applies: in vivo, read-out: Bioavailabiility. The class given is ADME, organism-based, Macaca fascicularis.

Calls of active or inactive are those of the source.

Usually inhibition in vivo stands for the share of the control response that was lost under treatment. One may read the Kd as the constant that tells how readily two partners part at equilibrium. Broadly, the half-life is the time needed for the level to fall by half in the phase considered. Usually IC50 stands for the point on the concentration scale where inhibition reaches its midpoint. What is called Cmax is the peak of the concentration-time curve. One may read the clearance as the volume of plasma or blood freed of the substance per unit of time. One may read the Tmax as the time from dosing to the highest level.

Chain of Receptor tyrosine-protein kinase erbB-2 (P04626 whole entry): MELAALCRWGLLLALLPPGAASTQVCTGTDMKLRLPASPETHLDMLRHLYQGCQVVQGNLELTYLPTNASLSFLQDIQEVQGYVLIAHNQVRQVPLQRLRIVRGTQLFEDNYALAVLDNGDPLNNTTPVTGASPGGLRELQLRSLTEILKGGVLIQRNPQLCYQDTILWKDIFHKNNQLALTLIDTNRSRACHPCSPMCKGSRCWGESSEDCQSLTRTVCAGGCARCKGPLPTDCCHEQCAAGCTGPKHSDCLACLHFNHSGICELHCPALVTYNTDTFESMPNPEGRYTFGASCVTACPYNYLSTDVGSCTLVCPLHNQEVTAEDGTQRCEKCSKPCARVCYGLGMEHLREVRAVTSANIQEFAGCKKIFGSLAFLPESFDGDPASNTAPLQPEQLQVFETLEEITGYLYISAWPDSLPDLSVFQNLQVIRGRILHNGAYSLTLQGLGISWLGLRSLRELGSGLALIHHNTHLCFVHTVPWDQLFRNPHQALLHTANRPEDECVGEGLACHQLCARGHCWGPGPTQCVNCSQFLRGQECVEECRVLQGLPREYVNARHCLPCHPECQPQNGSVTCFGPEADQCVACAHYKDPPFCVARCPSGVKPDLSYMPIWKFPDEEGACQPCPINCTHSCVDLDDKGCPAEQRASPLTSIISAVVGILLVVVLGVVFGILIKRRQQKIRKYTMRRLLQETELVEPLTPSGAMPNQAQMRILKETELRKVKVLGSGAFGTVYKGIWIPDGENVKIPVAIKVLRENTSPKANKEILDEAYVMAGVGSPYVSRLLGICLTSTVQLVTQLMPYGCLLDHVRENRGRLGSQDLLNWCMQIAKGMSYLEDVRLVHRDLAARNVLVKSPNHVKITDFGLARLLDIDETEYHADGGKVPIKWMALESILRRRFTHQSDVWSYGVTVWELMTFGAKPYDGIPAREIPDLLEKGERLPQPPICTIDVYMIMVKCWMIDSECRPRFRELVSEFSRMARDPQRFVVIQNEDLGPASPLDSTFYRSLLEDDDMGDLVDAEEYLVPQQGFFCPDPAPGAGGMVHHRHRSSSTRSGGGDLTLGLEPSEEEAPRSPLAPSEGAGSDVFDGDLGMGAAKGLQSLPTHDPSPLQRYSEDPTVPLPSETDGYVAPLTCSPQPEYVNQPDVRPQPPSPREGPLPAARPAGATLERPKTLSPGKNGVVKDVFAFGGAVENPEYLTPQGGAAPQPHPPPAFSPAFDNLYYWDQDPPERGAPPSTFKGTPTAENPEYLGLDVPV

`CC(C)(C)c1cc(NC(=O)Nc2ccccc2)n(-c2ccccc2)n1`: in [1], the concentration at 1.5 h turned out to be 100 ng/mL. Besides, the NS entry in the data set on Mus musculus [2] was “inactive”.

Consider `Cc1ccc(-n2nc(C(C)(C)C)cc2NC(=O)Nc2ccccc2)cc1`, for which the concentration at 1.5 h in data set [3] is 11000 ng/mL. In addition, the inhibition in vivo at 100 mg/kg in the data set on Mus musculus [4] amounted to 67%.

The compound `Cc1ccc(-n2nc(C(C)(C)C)cc2NC(=O)Nc2cccc3ccccc23)cc1` had a Kd at MAP kinase p38 of 0.001 µM.

For the compound `Cc1ccc(-n2nc(C(C)(C)C)cc2NC(=O)Nc2ccccc2F)cc1`, the concentration at 1.5 h in data set [1] turned out to be 51000 ng/mL. The compound further displayed an inhibition in vivo at 100 mg/kg in the data set on Mus musculus [4] of 90%.

In the case of `Cc1ccc(-n2nc(C(C)(C)C)cc2NC(=O)Nc2ccc(OCCN3CCOCC3)c3ccccc23)cc1` [DORAMAPIMOD], the figures for the half-life in data set [5] and in data set [15] were 1.6 h and 2.6 h, respectively. Besides, the Vd in data set [6] came out at 0.07 L/kg; in data set [7], 1.9 L/kg. For the same compound, the IC50 in data set [8], in data set [12] and in [13] was > 20 µM throughout. Further, the Cmax in [9] worked out at 27000 ng/mL; in data set [11] it was 1700 ng/mL. Besides, the clearance in [10] came to 0.33 mL/min/kg; in [16], 14.4 mL/min/kg. Moreover, the Tmax in data set [14] is 1 h; in [18], 3 h. In addition, the values for the bioavailability in [17] and in [19] were 23% and 80%, respectively.

Values taken from ChEMBL document CHEMBL1135498, “Pyrazole urea-based inhibitors of p38 MAP kinase: from lead compound to clinical candidate” (J Med Chem, 2002).
